Reference: ChEMBL document CHEMBL4433237, “6,6'-Dihydroxythiobinupharidine as a poison of human type II topoisomerases” (Bioorg Med Chem Lett, 2019)
Active and inactive are the calls of the source. The calls are words filed in the database; no cut-off is given here.

How the values were obtained:
Homo sapiens [1] = organism: Homo sapiens; test: (§1) Covalent poison activity at recombinant human topoisomerase-2alpha N- and C-terminal domain deletion mutant assessed as increase in pBR322 DNA cleavage at 50 uM using supercoiled pBR322 DNA as substrate incubated for 6 mins and measured after 30 mins by ethidium bromide staining based agarose gel electrophoresis method relative to control
How it was run: (§2)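 Enzyme is a human topoisomerase IIα catalytic core (residues 431–1193) lacking the N- and C-terminal domains. Negatively supercoiled plasmid is the substrate. Double-stranded breaks are read as linear plasmid on ethidium bromide-stained agarose gels and compared with a linear standard. Values are means ± SD of three independent experiments.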

Homo sapiens [2] = organism: Homo sapiens; test: as §1, with “100” for “50”; how it was run: as §2
DNA = test: Induction of DNA cleavage in supercoiled pBR322 DNA at 500 uM incubated for 6 mins measured after 30 mins by ethidium bromide staining based agarose gel electrophoresis method relative to control; type: nucleic-acid assay; details: Escherichia coli
How it was run: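 Control with enzyme omitted: 500 μM compound incubated with plasmid DNA alone under DNA cleavage assay conditions. Products resolved on ethidium bromide-stained agarose gel. Two independent experiments.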

[3] = target: DNA topoisomerase 2-alpha (Homo sapiens) (UniProt P11388); test: (§3) Poison activity at recombinant human topoisomerase-2alpha expressed in Saccharomyces cerevisiae assessed as increase in double-stranded DNA cleavage at 500 uM using supercoiled pBR322 DNA as substrate preincubated for 120 sec followed by substrate addition incubated for 6 mins and measured after 30 mins by ethidium bromide staining based agarose gel electrophoresis method relative to control
Chain of DNA topoisomerase 2-alpha (Homo sapiens) (P11388 whole entry): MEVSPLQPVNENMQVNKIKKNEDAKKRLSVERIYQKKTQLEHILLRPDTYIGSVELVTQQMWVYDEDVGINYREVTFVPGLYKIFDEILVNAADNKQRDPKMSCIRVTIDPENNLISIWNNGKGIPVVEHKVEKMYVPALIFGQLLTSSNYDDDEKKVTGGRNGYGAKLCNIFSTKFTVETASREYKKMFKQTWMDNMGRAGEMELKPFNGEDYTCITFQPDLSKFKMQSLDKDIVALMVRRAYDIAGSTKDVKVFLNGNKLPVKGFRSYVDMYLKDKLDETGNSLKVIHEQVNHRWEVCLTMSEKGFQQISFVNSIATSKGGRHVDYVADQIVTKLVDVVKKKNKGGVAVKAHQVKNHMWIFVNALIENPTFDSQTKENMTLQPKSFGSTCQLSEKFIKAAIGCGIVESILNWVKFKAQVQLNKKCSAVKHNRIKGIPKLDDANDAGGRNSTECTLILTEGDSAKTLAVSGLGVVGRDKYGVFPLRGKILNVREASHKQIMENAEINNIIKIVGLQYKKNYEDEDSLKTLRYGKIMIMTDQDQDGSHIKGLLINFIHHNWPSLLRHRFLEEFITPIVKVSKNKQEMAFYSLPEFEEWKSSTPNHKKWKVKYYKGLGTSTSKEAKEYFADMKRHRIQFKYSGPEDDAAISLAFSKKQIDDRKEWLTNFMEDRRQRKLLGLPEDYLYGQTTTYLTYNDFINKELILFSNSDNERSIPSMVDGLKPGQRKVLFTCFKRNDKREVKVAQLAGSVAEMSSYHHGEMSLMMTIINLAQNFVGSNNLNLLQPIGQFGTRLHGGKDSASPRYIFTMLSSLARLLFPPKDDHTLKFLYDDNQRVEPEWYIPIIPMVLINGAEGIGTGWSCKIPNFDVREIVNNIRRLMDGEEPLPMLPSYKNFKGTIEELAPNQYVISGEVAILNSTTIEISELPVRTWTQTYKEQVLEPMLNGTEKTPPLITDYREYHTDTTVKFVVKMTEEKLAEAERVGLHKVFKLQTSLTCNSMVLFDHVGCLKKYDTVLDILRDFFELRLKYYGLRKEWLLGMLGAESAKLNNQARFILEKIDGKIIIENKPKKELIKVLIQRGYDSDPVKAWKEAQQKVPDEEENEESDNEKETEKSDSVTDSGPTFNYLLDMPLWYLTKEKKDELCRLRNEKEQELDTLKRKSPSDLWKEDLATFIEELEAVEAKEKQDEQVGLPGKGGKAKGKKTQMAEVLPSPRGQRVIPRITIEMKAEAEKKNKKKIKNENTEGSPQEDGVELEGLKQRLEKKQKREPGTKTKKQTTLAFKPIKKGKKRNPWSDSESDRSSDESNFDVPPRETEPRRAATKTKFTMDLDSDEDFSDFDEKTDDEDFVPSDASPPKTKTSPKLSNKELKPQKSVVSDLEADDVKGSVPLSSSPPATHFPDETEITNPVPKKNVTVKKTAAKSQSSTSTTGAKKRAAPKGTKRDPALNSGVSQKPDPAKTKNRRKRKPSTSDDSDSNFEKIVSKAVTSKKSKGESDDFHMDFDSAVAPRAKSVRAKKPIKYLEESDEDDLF
How it was run: (§4)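 500 μM compound preincubated with topoisomerase IIα for varying times before DNA addition. Double-stranded breaks measured and expressed relative to the zero-time level set to 1.0. Three independent experiments.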

[4] = target: DNA topoisomerase 2-alpha (Homo sapiens) (UniProt P11388); test: Poison activity at recombinant human topoisomerase-2alpha expressed in Saccharomyces cerevisiae assessed as stabilization of DNA-enzyme cleavage complex at 500 uM using supercoiled pBR322 DNA as substrate incubated for 10 mins and measured after 0 to 240 mins by ethidium bromide staining based agarose gel electrophoresis method
[5] = target: DNA topoisomerase 2-alpha (Homo sapiens) (UniProt P11388); test: (§5) Covalent poison activity at recombinant human topoisomerase-2alpha expressed in Saccharomyces cerevisiae assessed as decrease in pBR322 DNA cleavage up to 1000 uM using supercoiled pBR322 DNA as substrate incubated for 6 mins and measured after 30 mins in presence of ascorbic acid by ethidium bromide staining based agarose gel electrophoresis method relative to control
[6] = target: DNA topoisomerase 2-alpha (Homo sapiens) (UniProt P11388); test: as §3, with “Inhibition of” for “Poison activity at”, “substrate” for “substrate preincubated for 120 sec followed by substrate addition”, “mins” for “mins and”, “mins in presence of EDTA” for “mins”
How it was run: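 Human topoisomerase IIα, plasmid DNA and 500 μM compound. After reaction, mixtures treated with 25 mM EDTA before SDS to remove active-site Mg2+, versus reactions stopped with SDS before EDTA. Cleavage read on ethidium bromide-stained agarose gel. Two independent experiments.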

Homo sapiens [7] = organism: Homo sapiens; test: as §1, with “0 to 1000” for “50”
How it was run: (§6)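 Plasmid cleavage with topoisomerase IIα truncations: C-terminal deletion construct keeping the N-terminal portion or catalytic core, residues 431–1193, lacking both N- and C-terminal domains. Compound at 0–1000 μM. Cleavage complexes trapped with SDS. Negatively supercoiled, nicked and linear forms resolved on ethidium bromide-stained agarose gels. Cleavage normalized to linear standards set to 100%.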

[8] = target: DNA topoisomerase 2-alpha (Homo sapiens) (UniProt P11388); test: as §5, with “glutathione” for “ascorbic acid”
[9] = target: DNA topoisomerase 2-alpha (Homo sapiens) (UniProt P11388); test: Poison activity at recombinant human topoisomerase-2alpha expressed in Saccharomyces cerevisiae assessed as rate of DNA ligation time at 0 to 500 uM incubated for 6 mins by agarose gel electrophoresis method (reference value: 12.5 sec)
[10] = target: DNA topoisomerase 2-alpha (Homo sapiens) (UniProt P11388); test: as §3, with “Inhibition of” for “Poison activity at”, “0 to 1000” for “500”, “substrate” for “substrate preincubated for 120 sec followed by substrate addition”, “mins” for “mins and”
How it was run: (§7)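 Human topoisomerase IIα or IIβ with negatively supercoiled plasmid. Cleavage trapped with SDS. Supercoiled, nicked and linear forms resolved on ethidium bromide-stained agarose gels. Cleavage normalized to linear standards set to 100%. Three independent experiments.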

[11] = target: DNA topoisomerase 2-beta (Homo sapiens) (UniProt Q02880); test: Inhibition of recombinant human topoisomerase-2beta expressed in Saccharomyces cerevisiae assessed as increase in double-stranded DNA cleavage at 0 to 1000 uM using supercoiled pBR322 DNA as substrate incubated for 6 mins measured after 30 mins by ethidium bromide staining based agarose gel electrophoresis method relative to control; how it was run: as §7
Chain of DNA topoisomerase 2-beta (Homo sapiens) (Q02880 whole entry): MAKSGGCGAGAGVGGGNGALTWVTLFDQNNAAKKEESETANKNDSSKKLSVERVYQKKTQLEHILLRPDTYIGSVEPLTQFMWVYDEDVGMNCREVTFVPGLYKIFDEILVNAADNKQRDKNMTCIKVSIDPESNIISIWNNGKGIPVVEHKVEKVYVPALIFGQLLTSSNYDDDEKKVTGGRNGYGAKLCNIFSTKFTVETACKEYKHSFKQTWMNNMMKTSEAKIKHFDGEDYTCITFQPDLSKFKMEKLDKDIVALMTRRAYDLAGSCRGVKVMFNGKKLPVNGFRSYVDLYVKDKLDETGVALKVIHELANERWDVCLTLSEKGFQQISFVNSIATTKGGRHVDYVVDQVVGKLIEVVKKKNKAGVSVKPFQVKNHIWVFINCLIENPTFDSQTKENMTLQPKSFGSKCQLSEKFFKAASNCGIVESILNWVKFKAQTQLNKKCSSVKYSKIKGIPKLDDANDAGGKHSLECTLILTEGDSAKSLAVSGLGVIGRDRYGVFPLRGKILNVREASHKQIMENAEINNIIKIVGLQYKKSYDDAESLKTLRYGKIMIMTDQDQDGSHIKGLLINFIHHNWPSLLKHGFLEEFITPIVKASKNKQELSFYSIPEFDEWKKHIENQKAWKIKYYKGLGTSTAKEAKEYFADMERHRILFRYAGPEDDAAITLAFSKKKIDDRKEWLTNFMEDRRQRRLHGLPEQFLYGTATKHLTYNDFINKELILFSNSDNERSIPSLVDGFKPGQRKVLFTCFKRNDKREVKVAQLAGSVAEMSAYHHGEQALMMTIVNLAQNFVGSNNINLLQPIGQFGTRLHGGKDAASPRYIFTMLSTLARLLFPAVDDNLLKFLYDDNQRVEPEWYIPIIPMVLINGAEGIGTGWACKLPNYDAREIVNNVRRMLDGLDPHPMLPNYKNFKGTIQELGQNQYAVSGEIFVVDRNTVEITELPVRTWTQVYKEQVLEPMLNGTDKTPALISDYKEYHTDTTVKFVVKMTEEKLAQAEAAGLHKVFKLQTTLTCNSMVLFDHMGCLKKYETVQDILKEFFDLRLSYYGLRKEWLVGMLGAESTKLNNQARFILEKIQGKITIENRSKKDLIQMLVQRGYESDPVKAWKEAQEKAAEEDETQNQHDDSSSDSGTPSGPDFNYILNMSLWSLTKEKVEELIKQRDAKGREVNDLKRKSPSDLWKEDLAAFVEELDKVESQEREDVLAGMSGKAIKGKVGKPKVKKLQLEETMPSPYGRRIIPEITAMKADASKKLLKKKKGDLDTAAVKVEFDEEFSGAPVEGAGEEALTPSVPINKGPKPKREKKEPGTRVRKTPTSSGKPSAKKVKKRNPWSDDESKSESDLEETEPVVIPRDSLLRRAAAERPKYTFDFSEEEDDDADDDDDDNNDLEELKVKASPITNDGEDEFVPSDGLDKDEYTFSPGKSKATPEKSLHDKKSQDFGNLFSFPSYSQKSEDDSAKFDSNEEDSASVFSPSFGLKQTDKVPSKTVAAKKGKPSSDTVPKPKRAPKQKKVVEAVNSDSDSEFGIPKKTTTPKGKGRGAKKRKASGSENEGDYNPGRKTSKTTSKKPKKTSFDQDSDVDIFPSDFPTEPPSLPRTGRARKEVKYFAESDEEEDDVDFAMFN

[12] = target: DNA topoisomerase 2-alpha (Homo sapiens) (UniProt P11388); test: as §5, with “dithiothreitol” for “ascorbic acid”
[13] = target: DNA topoisomerase 2-alpha (Homo sapiens) (UniProt P11388); test: as §3, with “assessed as enzyme inactivation time by measuring increase in” for “assessed as increase in”; how it was run: as §4
Homo sapiens [14] = organism: Homo sapiens; test: as §1, with “human N-terminal” for “human”, “topoisomerase-2alpha” for “topoisomerase-2alpha N- and”, “mutant expressed in Saccharomyces cerevisiae” for “mutant”, “0 to 1000” for “50”; how it was run: as §6

| Structure (SMILES) | Activity (Homo sapiens [1]) | Activity (Homo sapiens [2]) | Activity (DNA) | inhibition [3] [%] | Activity [4] | Activity [5] | inhibition [6] | Activity (Homo sapiens [7]) | Activity [8] | T1/2 [9] [s] | fold change (FC) [10] | fold change (FC) [11] | Activity [12] | T1/2 [13] [s] | Activity (Homo sapiens [14]) |
| --- | --- | --- | --- | --- | --- | --- | --- | --- | --- | --- | --- | --- | --- | --- | --- |
| COc1cc([C@@H]2c3cc4c(cc3[C@@H](O[C@@H]3O[C@@H]5CO[C@@H](C)O[C@H]5[C@H](O)[C@H]3O)[C@H]3COC(=O)[C@H]23)OCO4)cc(OC)c1O | Active | Active | – | – | – | – | – | – | – | – | – | – | – | – | – |
| C[C@@H]1CC[C@@H](c2ccoc2)N2[C@H]1CC[C@@]1(CS[C@@]3(CC[C@H]4[C@H](C)CC[C@@H](c5ccoc5)N4[C@@H]3O)C1)[C@H]2O | – | – | inactive | 100 | Active | inactive | inactive | inactive | inactive | 11 | 8 | 3 | inactive | 30 | Active |
